Laboratory results published in ChEMBL document CHEMBL3352149, “Promiscuity and selectivity in covalent enzyme inhibition: a systematic study of electrophilic fragments” (J Med Chem, 2014).
Calls of active or inactive are those of the source. The calls are words filed in the database; no cut-off is given here.

Tests used:
Escherichia coli [1] = assay: Inhibition of wild-type Escherichia coli MurB compound preincubated for 10 mins before substrate addition at 25 uM measured after 15 mins by LC-MS method
Procedure, shortened: (§1)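 E. coli wild-type enzyme (4 nM) was preincubated with 25 μM compound for 10 min at 37 °C. Enzymatically generated nucleotide-sugar substrate (~200 μM) plus ATP (~200 μM), or NADPH 200 μM for MurB, was added for 10 min. Reactions were started with amino-acid cosubstrate (MurC–F) or EP-UNAG (MurB), run 15 min at 37 °C, and quenched with formic acid. Product was measured by negative-ESI LC-MS EIC peak area. MgCl2: MurC 10, MurD/E 2, MurF 5 mM; MurB had 5 mM KCl. All in 50 mM NH4HCO3, 0.07% BSA, 1% DMSO; triplicate.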

Escherichia coli [2] = assay: Inhibition of wild-type Escherichia coli MurD compound preincubated for 10 mins before substrate addition at 25 uM measured after 15 mins by LC-MS method; procedure, shortened: as §1
[3] = biological target: Genome polyprotein (West Nile virus) (UniProt P06935); assay: Inhibition of West Nile virus NS2B-NS3 protease at 50 uM
Escherichia coli [4] = assay: Inhibition of wild-type Escherichia coli MurA compound preincubated for 10 mins before substrate addition at 25 uM measured after 15 mins by LC-MS method
Escherichia coli [5] = assay: Inhibition of wild-type Escherichia coli MurF compound preincubated for 10 mins before substrate addition at 25 uM measured after 15 mins by LC-MS method; procedure, shortened: as §1
Escherichia coli [6] = assay: Induction of covalent MurB enzyme adduct formation preincubated with UNAG substrate for 10 mins compound treated at 300 uM after 1 hr by ESI-MS analysis
[7] = GSH reactivity of the compound assessed as adducts formation by RP-HPLC analysis
Procedure, shortened: (§2)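 Fresh aqueous glutathione (10 mM solution) was added to 50 mM Tris-maleate buffer, pH 7.5. The reaction was started with compound from 10 mM DMSO stock (final 250 μM). Mixtures were followed by reversed-phase HPLC on an ODS column with a gradient to 100% B; rate constants are given in l·mol⁻¹·s⁻¹.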

Prothrombin (Bos taurus) = Prothrombin (Bos taurus) (UniProt P00735); assay: Inhibition of Bovine thrombin using Boc-Val-Pro-Arg-AMC as substrate compound preincubated at 25 uM for 15 mins by fluorescence assay
Procedure, shortened: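 Bovine thrombin (final 10 nM) was preincubated 15 min with 25 μM compound in 50 mM Tris-HCl pH 7.5, 150 mM NaCl, 0.05% Tween 20. The reaction was started with Boc-Val-Pro-Arg-AMC (50 μM final). Fluorescence (ex 355/em 460 nm) was monitored continuously for 10 min; activity taken as slope (RFU/s). Triplicate.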

Escherichia coli [8] = assay: Inhibition of wild-type Escherichia coli MurC compound preincubated for 10 mins before substrate addition at 25 uM measured after 15 mins by LC-MS method; procedure, shortened: as §1
[9] = biological target: Methionine aminopeptidase 1 (Homo sapiens) (UniProt P53582); assay: Inhibition of human MetAP at 25 uM after 20 mins by HPLC analysis
Procedure, shortened: (§3)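 Endpoint assay. Enzyme (50 nM) was preincubated with 25 μM compound for 20 min at 37 °C in 50 mM Tris pH 7.5, 100 mM NaCl, 100 μM CoCl2, 0.075% BSA. MGMM substrate (400 μM) was then added for 15 min (human MetAP-1) or 20 min (E. coli MetAP). Reactions were stopped with TFA. GMM product was quantified by RP-HPLC, UV 214 nm. Triplicate.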

[10] = biological target: Genome polyprotein (dengue virus type 2) (UniProt P12823); assay: Inhibition of Dengue virus serotype 2 NS2B-NS3 protease at 50 uM
Escherichia coli [11] = assay: Inhibition of Escherichia coli MetAP at 25 uM after 20 mins by HPLC analysis; procedure, shortened: as §3
Escherichia coli [12] = assay: Inhibition of wild-type Escherichia coli MurE compound preincubated for 10 mins before substrate addition at 25 uM measured after 15 mins by LC-MS method; procedure, shortened: as §1
HeLa = assay: Cytotoxicity against human HeLa cells assessed as reduction in cell viability after 24 hrs by CellTiter-Blue assay; assay type: cell-based
Procedure, shortened: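 HeLa cells seeded in triplicate at 5×10^3 cells/well and grown 24 h at 37 °C/5% CO2. Compounds at varying concentrations were added as a 2x stock in phenol-red-free DMEM with FBS, penicillin/streptomycin, sodium pyruvate and L-glutamine, then left 24 h. Medium was replaced with CellTiter-Blue medium for 3 h. A570/A610 was read after background subtraction, as % of untreated controls; EC50 derived.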

[13] = GSH reactivity of the compound assessed as half life by RP-HPLC analysis
Escherichia coli [14] = assay: Induction of covalent MurE enzyme adduct formation preincubated with UNAG substrate for 10 mins compound treated at 300 uM after 1 hr by ESI-MS analysis
Escherichia coli [15] = assay: Induction of covalent MetAP enzyme adduct formation at 300 uM after 1 hr by ESI-MS analysis
Procedure, shortened: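 E. coli MetAP (25 μM) was incubated with 300 μM compound for 60 min at 37 °C in 50 mM NH4HCO3, pH 7.9, with 200 μM CoCl2. Untreated enzyme served as control. Samples were spin-desalted on Sephadex G-25 and analysed by flow-injection ESI-MS in positive mode (isocratic water/acetonitrile 95/5 with 0.1% formic acid), looking for covalent adducts.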

Escherichia coli [16] = assay: Induction of covalent MurA enzyme adduct formation preincubated with UNAG substrate for 10 mins compound treated at 300 uM after 1 hr by ESI-MS analysis
Procedure, shortened: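 E. coli MurA (25 μM) preincubated with UNAG 300 μM for 10 min at 37 °C, then test compound added at 300 μM. Incubation ran 60 min at 37 °C in 50 mM NH₄HCO₃, pH 7.9. Samples were spin-desalted on Sephadex G-25, then analysed by flow-injection positive-mode ESI-MS for enzyme adducts. Untreated enzyme served as control.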

[17] = GSH reactivity of the compound assessed as adducts formation meaured over 3 hrs by RP-HPLC analysis; procedure, shortened: as §2

Sequence of Genome polyprotein (West Nile virus) (P06935 whole entry): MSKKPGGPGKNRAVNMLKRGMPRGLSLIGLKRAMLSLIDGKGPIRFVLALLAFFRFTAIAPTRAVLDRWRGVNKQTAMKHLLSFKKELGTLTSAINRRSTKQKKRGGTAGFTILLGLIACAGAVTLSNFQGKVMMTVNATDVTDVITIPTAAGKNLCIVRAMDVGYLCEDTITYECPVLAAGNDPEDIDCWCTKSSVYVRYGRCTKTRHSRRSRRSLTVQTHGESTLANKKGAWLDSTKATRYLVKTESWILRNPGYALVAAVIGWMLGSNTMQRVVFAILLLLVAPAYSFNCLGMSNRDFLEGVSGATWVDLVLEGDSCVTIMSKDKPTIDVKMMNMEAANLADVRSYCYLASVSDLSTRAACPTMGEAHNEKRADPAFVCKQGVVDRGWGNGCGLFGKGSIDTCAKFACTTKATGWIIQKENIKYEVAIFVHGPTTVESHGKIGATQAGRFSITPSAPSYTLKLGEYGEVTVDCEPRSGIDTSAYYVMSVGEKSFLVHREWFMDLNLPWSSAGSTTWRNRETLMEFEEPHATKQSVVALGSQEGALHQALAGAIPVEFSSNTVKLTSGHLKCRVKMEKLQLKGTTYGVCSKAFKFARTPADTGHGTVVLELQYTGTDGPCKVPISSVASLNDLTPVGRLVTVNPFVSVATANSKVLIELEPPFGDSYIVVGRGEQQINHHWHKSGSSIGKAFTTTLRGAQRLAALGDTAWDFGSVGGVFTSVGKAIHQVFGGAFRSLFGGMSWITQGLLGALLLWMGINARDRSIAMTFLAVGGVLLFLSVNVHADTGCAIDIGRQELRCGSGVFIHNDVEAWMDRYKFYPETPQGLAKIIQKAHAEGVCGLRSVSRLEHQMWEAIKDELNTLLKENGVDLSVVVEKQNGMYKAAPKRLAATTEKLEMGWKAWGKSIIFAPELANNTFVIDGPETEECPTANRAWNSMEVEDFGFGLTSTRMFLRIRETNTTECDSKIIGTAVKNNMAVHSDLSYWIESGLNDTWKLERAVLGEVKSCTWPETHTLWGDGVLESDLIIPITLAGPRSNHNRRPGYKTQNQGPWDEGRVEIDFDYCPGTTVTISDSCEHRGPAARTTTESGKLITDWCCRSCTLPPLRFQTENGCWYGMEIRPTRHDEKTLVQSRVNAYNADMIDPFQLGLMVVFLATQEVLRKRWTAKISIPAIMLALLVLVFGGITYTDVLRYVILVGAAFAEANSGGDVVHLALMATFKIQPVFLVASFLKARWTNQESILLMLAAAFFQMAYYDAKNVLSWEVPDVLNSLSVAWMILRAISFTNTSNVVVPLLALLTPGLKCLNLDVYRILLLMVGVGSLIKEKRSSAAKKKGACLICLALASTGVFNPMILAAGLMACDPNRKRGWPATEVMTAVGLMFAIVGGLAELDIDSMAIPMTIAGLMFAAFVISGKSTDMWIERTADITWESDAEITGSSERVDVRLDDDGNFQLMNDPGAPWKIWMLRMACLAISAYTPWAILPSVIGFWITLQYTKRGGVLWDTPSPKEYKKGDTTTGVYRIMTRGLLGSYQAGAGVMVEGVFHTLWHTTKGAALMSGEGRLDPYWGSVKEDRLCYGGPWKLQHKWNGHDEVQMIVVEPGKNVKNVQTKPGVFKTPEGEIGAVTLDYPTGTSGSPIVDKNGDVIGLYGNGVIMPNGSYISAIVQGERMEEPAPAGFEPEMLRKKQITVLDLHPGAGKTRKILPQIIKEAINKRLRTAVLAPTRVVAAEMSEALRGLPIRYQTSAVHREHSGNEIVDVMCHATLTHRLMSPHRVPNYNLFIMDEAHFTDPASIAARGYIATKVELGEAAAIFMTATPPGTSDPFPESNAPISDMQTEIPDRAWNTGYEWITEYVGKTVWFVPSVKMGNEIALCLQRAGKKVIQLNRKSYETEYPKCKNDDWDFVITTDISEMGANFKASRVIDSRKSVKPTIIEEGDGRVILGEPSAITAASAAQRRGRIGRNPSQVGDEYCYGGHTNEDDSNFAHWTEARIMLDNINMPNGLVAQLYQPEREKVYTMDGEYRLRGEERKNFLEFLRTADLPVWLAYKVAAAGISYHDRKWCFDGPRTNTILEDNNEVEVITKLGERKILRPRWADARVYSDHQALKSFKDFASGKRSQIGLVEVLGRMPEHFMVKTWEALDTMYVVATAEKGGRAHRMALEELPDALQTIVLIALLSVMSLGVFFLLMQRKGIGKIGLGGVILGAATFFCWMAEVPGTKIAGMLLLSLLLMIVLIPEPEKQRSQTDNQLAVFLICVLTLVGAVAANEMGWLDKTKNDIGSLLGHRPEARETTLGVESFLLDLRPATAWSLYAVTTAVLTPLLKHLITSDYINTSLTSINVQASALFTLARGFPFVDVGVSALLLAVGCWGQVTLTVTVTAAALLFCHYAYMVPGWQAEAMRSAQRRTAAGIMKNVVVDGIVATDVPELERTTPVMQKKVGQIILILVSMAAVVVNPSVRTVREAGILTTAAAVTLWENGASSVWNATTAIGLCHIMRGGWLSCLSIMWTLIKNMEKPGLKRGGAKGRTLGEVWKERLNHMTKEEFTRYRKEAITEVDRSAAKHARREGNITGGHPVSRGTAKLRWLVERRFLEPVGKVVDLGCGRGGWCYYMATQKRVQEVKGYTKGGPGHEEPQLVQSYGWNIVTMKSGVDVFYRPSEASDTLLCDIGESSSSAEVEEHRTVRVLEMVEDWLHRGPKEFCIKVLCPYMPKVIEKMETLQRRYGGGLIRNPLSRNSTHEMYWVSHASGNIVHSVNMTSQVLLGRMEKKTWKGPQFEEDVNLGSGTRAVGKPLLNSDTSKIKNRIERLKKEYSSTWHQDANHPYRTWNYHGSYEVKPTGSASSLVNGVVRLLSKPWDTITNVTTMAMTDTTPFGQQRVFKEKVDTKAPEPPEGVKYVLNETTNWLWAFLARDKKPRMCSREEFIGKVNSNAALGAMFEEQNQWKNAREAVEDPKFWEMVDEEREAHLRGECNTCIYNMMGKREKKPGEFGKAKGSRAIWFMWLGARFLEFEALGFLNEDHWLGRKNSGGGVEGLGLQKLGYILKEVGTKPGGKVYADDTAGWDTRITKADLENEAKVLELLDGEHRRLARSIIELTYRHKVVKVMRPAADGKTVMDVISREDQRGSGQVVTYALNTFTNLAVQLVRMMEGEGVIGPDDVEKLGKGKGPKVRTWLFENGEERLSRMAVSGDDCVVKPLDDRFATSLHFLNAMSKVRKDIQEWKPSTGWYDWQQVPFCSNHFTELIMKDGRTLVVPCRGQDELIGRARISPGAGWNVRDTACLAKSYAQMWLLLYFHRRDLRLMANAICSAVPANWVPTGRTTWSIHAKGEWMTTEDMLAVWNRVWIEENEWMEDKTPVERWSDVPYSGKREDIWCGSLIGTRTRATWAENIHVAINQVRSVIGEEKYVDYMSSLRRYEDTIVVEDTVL

Structure (SMILES)	inhibition (Escherichia coli [1])	inhibition (Escherichia coli [2])	inhibition [3]	inhibition (Escherichia coli [4])	inhibition (Escherichia coli [5])	Activity (Escherichia coli [6])	Activity [7]	inhibition (Prothrombin (Bos taurus))	inhibition (Escherichia coli [8])	inhibition [9]	inhibition [10]	inhibition (Escherichia coli [11])	inhibition (Escherichia coli [12])	EC50 (HeLa)	T1/2 [13]	Activity (Escherichia coli [14])	Activity (Escherichia coli [15])	Activity (Escherichia coli [16])	Activity [17]
O=C(Nc1ccc(F)cc1)n1ccnc1	< 15%	< 15%	< 15%	28%	< 15%	< 0.1 L/mol/s	< 0.1 L/mol/s	< 15%	< 15%	< 15%	< 15%	< 15%	< 15%						
O=C(Nc1ccc([N+](=O)[O-])cc1)C1CC(Br)=NO1 (configuration not stated)	< 15%	< 15%	< 15%	< 15%	< 15%	< 0.1 L/mol/s	< 0.1 L/mol/s	< 15%	< 15%	< 15%	< 15%	28%	44%	73.4 µM	> 200 h	< 0.1 L/mol/s	< 0.1 L/mol/s		
O=C(Nc1ccccc1)n1ccnc1 [IMIDAZOLE-1-CARBOXYLIC ACID PHENYLAMIDE]	< 15%	< 15%	< 15%	< 15%	< 15%		< 0.1 L/mol/s	< 15%	< 15%	< 15%	< 15%	< 15%	< 15%	> 100 µM		< 0.1 L/mol/s	< 0.1 L/mol/s	inactive	
O=C(Nc1ccccc1)C1CC(Br)=NO1 (configuration not stated)	< 15%	< 15%	< 15%	< 15%	< 15%		< 0.1 L/mol/s	< 15%	< 15%	< 15%	< 15%	< 15%	< 15%	> 100 µM	> 200 h	< 0.1 L/mol/s	< 0.1 L/mol/s	inactive	
C=CC(=O)Nc1ccccc1	< 15%	< 15%	< 15%	< 15%	< 15%		< 0.1 L/mol/s	< 15%	< 15%	< 15%	< 15%	< 15%	< 15%	> 100 µM		< 0.1 L/mol/s	< 0.1 L/mol/s	inactive	< 5%
O=C(CCl)Nc1ccccc1	< 15%	< 15%	< 15%	< 15%	< 15%		< 0.1 L/mol/s	< 15%	< 15%	< 15%	< 15%	< 15%	< 15%	20.9 µM		< 0.1 L/mol/s	< 0.1 L/mol/s	inactive	
N#CCC(=O)Nc1ccccc1	< 15%	< 15%	< 15%	< 15%	< 15%		< 0.1 L/mol/s	< 15%	< 15%	< 15%	< 15%	< 15%	23%	> 100 µM		< 0.1 L/mol/s	< 0.1 L/mol/s	inactive	
